Screening data deposited in PubChem by Johns Hopkins Ion Channel Center.
RGS4 act: potentiators or activators of RGS4. HEK293 M3R/inducible RGS4, carbachol calcium flux Fluo4; stronger effect = lower value. B-score at 10 µM. hit rate 0.92% among 310,000;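 active = B-score of the integrated calcium signal more than 4 SD below the library mean, with starting fluorescence not abnormally high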;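 also: negative B-score means reduced calcium response which marks RGS4 activation or potentiation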
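Material: M3R-expressing HEK293 line, RGS4 induced by doxycycline | Schedule: Overnight RGS4 induction, 30 min dye load 37 °C, 20 min compound RT | Measured by: Fluo4 fluorescence kinetic imaging of calcium | Read-out: Integrated calcium ratio converted to B score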
MrgX1 allo act: allosterically activates human MrgX1 receptor signaling; B-score at 10 µM; hit rate 0.63% among 310,000; Q96LB2; MrgX1-HEK293, Fluo-4 calcium flux, FDSS; stronger effect = higher value; AID 588675;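 active = plate-corrected calcium response at least 3 library SD above typical, normal starting fluorescence, not activating the receptor alone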;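 also: compound read alongside a low EC10 to EC30 dose of BAM8-22 agonist; peak minus trough fluorescence over baseline measured at the second addition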
Target sequence (Q96LB2 whole entry, looked up): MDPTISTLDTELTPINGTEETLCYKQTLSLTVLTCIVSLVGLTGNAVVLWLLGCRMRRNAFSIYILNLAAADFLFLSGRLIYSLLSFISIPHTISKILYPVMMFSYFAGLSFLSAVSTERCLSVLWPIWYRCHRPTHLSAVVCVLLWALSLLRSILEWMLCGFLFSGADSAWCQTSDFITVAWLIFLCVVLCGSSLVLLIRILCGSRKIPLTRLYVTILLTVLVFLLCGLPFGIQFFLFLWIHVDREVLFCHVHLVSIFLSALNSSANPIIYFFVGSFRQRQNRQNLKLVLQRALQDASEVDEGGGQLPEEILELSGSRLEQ
RGS4 block: human RGS4 inhibition; AID 463165; B-score at 10 µM; P49798; hit rate 0.45% among 310,000; HEK293 M3R/RGS4 inducible, Fluo-4 calcium flux; stronger effect = higher value; triggered by carbachol at its EC20;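 active = B-score, a plate-corrected calcium signal, over three deviations above library mean, with baseline fluorescence within five deviations of library mean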;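 also: RGS4 expression induced by doxycycline in cells with stable M3 receptor; B-score is computed from the integrated fluorescence ratio over baseline after carbachol; higher B-score means a larger calcium signal and so more RGS4 inhibition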
Target sequence (P49798 whole entry, looked up): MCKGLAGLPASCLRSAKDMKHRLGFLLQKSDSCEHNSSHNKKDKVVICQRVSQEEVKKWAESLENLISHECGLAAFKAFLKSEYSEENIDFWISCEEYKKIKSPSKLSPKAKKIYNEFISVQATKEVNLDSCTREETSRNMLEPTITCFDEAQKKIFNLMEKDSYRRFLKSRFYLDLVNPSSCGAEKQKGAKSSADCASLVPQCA
MrgX1 antag: antagonists of human MrgX1 receptor. Q96LB2. MRGX1-HEK293 calcium flux, Fluo-4, BAM8-22 antagonism; stronger effect = lower value. B-score at 10 µM. hit rate 1.3% among 310,000. AID 588676;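 active = calcium-response B-score plate-corrected more than 3 library SD below zero, starting fluorescence within 5 deviations, no agonist response on first addition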;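 also: peak minus trough fluorescence over baseline after final BAM8-22 challenge near maximal dose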
MrgX1 ag: agonists of human MrgX1 receptor. MrgX1-HEK293 cells, Fluo-4 calcium fluorescence, agonist mode; stronger effect = higher value. B-score at 10 µM. AID 588627. hit rate 0.44% among 310,000. Q96LB2;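 active = calcium response B-score plate-corrected fluorescence ratio at least 3 library SD, with starting fluorescence B-score inside 5 SD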
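Assay system: MrgX1-expressing HEK293 cells / Amount: fifteen thousand cells per well / Doses: test compound in the initial addition of three / Timing: cells plated overnight, dye loaded 0.5 h 37 °C, 0.5 h room temperature / Technique: kinetic calcium dye fluorescence, Fluo-4 NW / Control set: positive and negative controls per plate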
RGS4 inh valid: validation of RGS4 inhibitors. calcium response, % at 10 µM. HEK293 M3R/RGS4, carbachol calcium Fluo-4 fluorescence; carbachol added at its EC20; 0 = buffer wells, 100 = carbachol control. AID 492999. shares compounds with RGS4 block. hit rate 65% among 1,700;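 active = duplicate-averaged calcium response above the buffer-only control mean plus 5 SD of those controls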;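 also: integrated fluorescence ratio F max minus min over baseline F0; higher response in RGS4-induced cells means RGS4 inhibition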
M3R Ca ctr: counter-screen for RGS4 inhibitors: effect in non-induced cells; HEK293 M3R non-induced, carbachol calcium Fluo-4; submaximal (EC20) carbachol stimulus; buffer wells 0%, carbachol control wells 100%; shares compounds with RGS4 block; AID 493000; activity (percent), % at 10 µM; hit rate 20% among 1,900; call rule not given here;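 also: RGS4 induction absent so cells express M3R without RGS4; higher means more calcium signal and flags a non-specific hit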
RGS4 inh ctr2: signal in non-induced cells without carbachol, RGS4 inhibitor counter-screen; HEK293 M3R/RGS4 non-induced, Fluo-4 calcium, no carbachol; normalised: buffer wells 0%, carbachol wells 100%; calcium response (agonist-mode artifact), % at 10 µM; AID 493001; hit rate 22% among 1,900; shares compounds with RGS4 block;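 active = duplicate-averaged calcium rise in uninduced cells above buffer wells' mean plus 5 SD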
Each line names hits and unclear results; the compound was inactive in the other large screens (follow-up assays come after a bar, where shown). Hits are enriched below; roughly 3.5% of the tested compounds scored in any of these assays.

Cc1ccc(NC(=O)CCS(=O)(=O)c2ccc3c(c2)NC(=O)C(C)S3)nc1 (stereo not given)	none
CC1(C)O[C@@H]1COc1c2ccoc2cc2oc(=O)ccc12	none
Cc1nnc(Sc2cc(NCCCO)c([N+](=O)[O-])c3nonc23)s1	RGS4 block 10 (no result: MrgX1 allo act, MrgX1 antag, MrgX1 ag) | RGS4 inh valid 21% | M3R Ca ctr inactive | RGS4 inh ctr2 inactive
CSc1ccc(/C=C/C(=O)c2ccc(NC(C)=O)cc2)cc1	none
COc1ccc(NC(=O)c2cc(-c3cc(Cl)ccc3O)n[nH]2)c(OC)c1	none
O=C1NC(=S)S/C1=C\c1coc2ccc(O)cc2c1=O	RGS4 block 6.3 | RGS4 inh valid 26% | M3R Ca ctr 65% | RGS4 inh ctr2 inactive
COc1ccc(C2C3=C(CCCC3=O)NC3=C2C(=O)c2ccccc23)cc1 (stereo not given)	RGS4 block 10.6 | RGS4 inh valid inactive | M3R Ca ctr inactive | RGS4 inh ctr2 inactive
CCCC[N+](CC#Cc1ccccc1)(CCCC)CCCS(=O)(=O)[O-]	none
O=C1c2[nH]nc(-c3ccccc3O)c2C(c2cccc(Cl)c2)N1Cc1ccco1 (stereo not given)	RGS4 block 8.1 | RGS4 inh valid 25% | M3R Ca ctr inactive | RGS4 inh ctr2 inactive
CNc1nc(N)c([N+](=O)[O-])c(Nc2cccc(Cl)c2)n1	RGS4 block 15 | RGS4 inh valid 10% | M3R Ca ctr 34% | RGS4 inh ctr2 10%
CCOc1cc(/C=C\[N+](=O)[O-])ccc1OCC(=O)Nc1ccccc1C	RGS4 block 43 | RGS4 inh valid 54% | M3R Ca ctr 47% | RGS4 inh ctr2 inactive
Cc1ccc(NC(=O)CSc2nnc(/N=C/N(C)C)s2)cc1	none
CSc1ccc(C(=O)N2CCC(CCC(=O)NCc3ccc(F)cc3)CC2)cc1	none (no result: MrgX1 allo act, MrgX1 antag, MrgX1 ag)
Cc1onc(-c2c(Cl)cccc2Cl)c1NC(=O)NC1CCSC1 (stereo not given)	none
N#Cc1ccccc1Cn1cc(/C=C/[N+](=O)[O-])c2ccccc21	RGS4 block 36.2 | RGS4 inh valid 186.5% | M3R Ca ctr inactive | RGS4 inh ctr2 52.0%
C=CC(n1cncn1)C(O)(c1ccccc1)c1ccccc1 (stereo not given)	none
CCCCn1c(N)c(N(CC(C)C)C(=O)CSc2nnc(C)n2-c2ccc(OC)cc2)c(=O)[nH]c1=O	none
Cc1ccc(-n2nnnc2SCc2ccccn2)cc1C	none
C#CCOc1ccc(/C=C2/C(=O)NN(c3ccc(F)cc3)C2=O)cc1OC	none | M3R Ca ctr 30% | RGS4 inh ctr2 inactive
O=C1C(Cl)=C(N2CCC(C(=O)O)CC2)C(=O)c2ccccc21	MrgX1 allo act 15, RGS4 block 8.8 | RGS4 inh valid 39% | M3R Ca ctr inactive | RGS4 inh ctr2 inactive
CCOC(=O)C1(Cc2ccccc2)CCN(Cc2ccc3c(c2)OCCO3)CC1	none
COc1ccccc1-c1cn[nH]c1-c1ccc(OCC(=O)NN)cc1O	none
COc1cc(C2(c3ccc(O)c(OC)c3)C(=O)N(C)c3ccc(C)cc32)ccc1O	none | M3R Ca ctr inactive | RGS4 inh ctr2 inactive
CCN(C(=O)COC(=O)CSc1ccc(C)c(C)c1)C1CCS(=O)(=O)C1 (stereo not given)	none
Oc1ccc(N=C/C=C/c2cccc(Br)c2)cc1-c1nc2ccccc2s1	RGS4 block 8.6 | RGS4 inh valid inactive | M3R Ca ctr inactive | RGS4 inh ctr2 inactive
Cc1ccccc1NC(=O)C(=Cc1ccc(C(=O)O)cc1)C(=O)Nc1ccccc1C	RGS4 block 10 (no result: MrgX1 allo act, MrgX1 antag, MrgX1 ag) | RGS4 inh valid 53% | M3R Ca ctr inactive | RGS4 inh ctr2 inactive
S=C(Nc1cccnc1)NC1CC2CCC1C2 (stereo not given)	none
CCN(CC)S(=O)(=O)c1ccc(NC(=O)C2c3ccccc3Oc3ccccc32)cc1	none
CC1=N/C(=C\c2ccc([N+](=O)[O-])cc2)C(=O)N1c1ccc(Cl)cc1	none
COCC1CCN(C(=O)CC2C(=O)NCCN2Cc2cccc(Oc3ccccc3)c2)CC1 (stereo not given)	none
COc1ccc(C(=O)N/C(N)=N/c2nc3ccccc3o2)cc1	none
Cc1ccc2occ(/C=N/NC(N)=S)c(=O)c2c1	RGS4 block 11 | RGS4 inh valid 53.5% | M3R Ca ctr 66.5% | RGS4 inh ctr2 inactive
COc1ccccc1NC(=O)C1CCN(C(=O)C2CC(=O)N(c3ccc(C)cc3)C2)CC1 (stereo not given)	none
Cn1c(N2CCOCC2)nc(-c2ccccc2)c1-c1ccccc1	none
Fc1ccc(CNC(=S)NCc2cccc(Cl)c2)cc1	none
CCCOc1ccc(CCC(=O)N/N=C/c2ccncc2)cc1	none
COc1ccc(OC)c(C2C=C(C34CC5CC(CC(C5)C3)C4)NC(=S)N2)c1 (stereo not given)	RGS4 block 8.8 | RGS4 inh valid 14% | M3R Ca ctr inactive | RGS4 inh ctr2 inactive
